17 compounds from ChEMBL document CHEMBL2384966, “Probes for narcotic receptor mediated phenomena. 47. Novel C4a- and N-substituted-1,2,3,4,4a,9a-hexahydrobenzofuro[2,3-c]pyridin-6-ols” (Bioorg Med Chem, 2013) can be followed below.

Assay [1] deals with T1, Delta-type opioid receptor (Homo sapiens, UniProt P41143). As to the kind of experiment: Binding affinity to delta opioid receptor (unknown origin).
For assay [2], the target named is T2, Kappa-type opioid receptor (Homo sapiens, UniProt P41145). The assay is described as follows: Binding affinity to kappa opioid receptor (unknown origin).
T2 sequence (P41145 whole entry): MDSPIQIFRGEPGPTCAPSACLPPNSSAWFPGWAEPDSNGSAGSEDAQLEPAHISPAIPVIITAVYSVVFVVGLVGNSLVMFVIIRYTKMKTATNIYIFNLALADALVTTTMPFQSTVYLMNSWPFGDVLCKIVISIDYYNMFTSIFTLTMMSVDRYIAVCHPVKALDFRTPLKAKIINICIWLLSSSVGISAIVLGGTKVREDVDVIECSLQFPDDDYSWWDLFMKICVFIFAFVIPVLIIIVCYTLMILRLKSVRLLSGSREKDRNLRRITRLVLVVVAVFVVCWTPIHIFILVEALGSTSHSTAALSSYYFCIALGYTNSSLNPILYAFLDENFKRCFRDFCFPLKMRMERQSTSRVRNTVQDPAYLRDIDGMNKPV
Assay [3] deals with T3, Mu-type opioid receptor (Homo sapiens, UniProt P35372). As to the kind of experiment: Binding affinity to mu opioid receptor (unknown origin).
T3 sequence (P35372 whole entry): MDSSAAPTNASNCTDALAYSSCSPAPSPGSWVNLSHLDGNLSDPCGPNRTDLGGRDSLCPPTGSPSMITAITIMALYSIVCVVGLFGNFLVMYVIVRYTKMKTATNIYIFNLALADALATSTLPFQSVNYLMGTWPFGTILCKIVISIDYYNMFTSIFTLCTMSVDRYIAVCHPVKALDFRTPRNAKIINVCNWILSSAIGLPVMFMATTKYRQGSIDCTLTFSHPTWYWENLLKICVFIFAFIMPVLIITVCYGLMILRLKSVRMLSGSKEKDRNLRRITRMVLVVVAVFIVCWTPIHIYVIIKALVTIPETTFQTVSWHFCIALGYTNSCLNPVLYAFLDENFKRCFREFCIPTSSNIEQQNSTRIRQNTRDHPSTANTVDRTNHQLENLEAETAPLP
In assay [4] the target is T2, Kappa-type opioid receptor. The assay is described as follows: Displacement of [3H]U69,593 from human recombinant kappa opioid receptor expressed in CHO cell membranes after 2 hrs by liquid scintillation counting analysis. It counts as cell-based. For orientation: Displacement assays read how much labelled ligand stays bound in the presence of the test substance.
For assay [5], the target named is T1, Delta-type opioid receptor. The assay is described as follows: Displacement of [3H]DADLE from human recombinant delta opioid receptor expressed in CHO cell membranes after 2 hrs by liquid scintillation counting analysis. In short, it runs like this:
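Human DOR stably expressed in CHO cells; washed membranes (~30 µg protein/tube) incubated with ~2 nM [3H]DADLE and 10 drug concentrations in 50 mM Tris-HCl pH 7.4 with protease inhibitors, 2 h at 25 °C. Levallorphan defined nonspecific binding.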

The target in assay [6] is T3, Mu-type opioid receptor. As to the kind of experiment: biochemical. It counts as cell-based, CHO.
For assay [7], the species on record is Homo sapiens. As to the kind of experiment: Selectivity ratio of Ki for human recombinant kappa opioid receptor to Ki for human recombinant delta opioid receptor.
The species named for assay [8] is Homo sapiens. The assay is described as follows: Selectivity ratio of Ki for human recombinant kappa opioid receptor to Ki for human recombinant mu opioid receptor.
For assay [9], the species on record is Homo sapiens. The assay is described as follows: Selectivity ratio of Ki for human recombinant mu opioid receptor to Ki for human recombinant delta opioid receptor.
The target in assay [10] is T1, Delta-type opioid receptor. The assay is described as follows: Antagonist activity at human recombinant delta opioid receptor expressed in mouse/rat NG108-15 cell membranes assessed as inhibition of SNC80-induced [35S]GTPgammaS binding by liquid scintillation counting analysis. It is filed as functional. Background: GTPγS resists hydrolysis and so accumulates on activated G proteins.

In assay [11] the target is T1, Delta-type opioid receptor. As to the kind of experiment: Partial agonist activity at human recombinant delta opioid receptor expressed in mouse/rat NG108-15 cell membranes assessed as stimulation of [35S]GTPgammaS binding after 3 hrs by liquid scintillation counting analysis. It counts as functional. Put shortly: (§1)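 DOR function measured in NG108-15 neuroblastoma-glioma membranes. Incubated with drug, GDP and 50 pM final [35S]GTPγS in 50 mM Tris-HCl pH 7.4, 100 mM NaCl, 10 mM MgCl2, 1 mM EDTA, 1 mM DTT, 0.1% BSA, 3 h at 25 °C. Unlabelled GTPγS defined nonspecific binding. Bound label collected on GF/B filters and scintillation counted; ED50 and Emax reported.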

For assay [12], the target named is T1, Delta-type opioid receptor. The assay is described as follows: Partial agonist activity at human recombinant delta opioid receptor expressed in mouse/rat NG108-15 cell membranes assessed as stimulation of [35S]GTPgammaS binding after 3 hrs by liquid scintillation counting analysis relative to SNC80. It is filed as functional. Put shortly: as §1

The structures appear in SMILES notation. Calls of active or inactive are those of the source. The rule behind the calls is not given here. Bounds are passed on as bounds.

T1 sequence (P41143 whole entry): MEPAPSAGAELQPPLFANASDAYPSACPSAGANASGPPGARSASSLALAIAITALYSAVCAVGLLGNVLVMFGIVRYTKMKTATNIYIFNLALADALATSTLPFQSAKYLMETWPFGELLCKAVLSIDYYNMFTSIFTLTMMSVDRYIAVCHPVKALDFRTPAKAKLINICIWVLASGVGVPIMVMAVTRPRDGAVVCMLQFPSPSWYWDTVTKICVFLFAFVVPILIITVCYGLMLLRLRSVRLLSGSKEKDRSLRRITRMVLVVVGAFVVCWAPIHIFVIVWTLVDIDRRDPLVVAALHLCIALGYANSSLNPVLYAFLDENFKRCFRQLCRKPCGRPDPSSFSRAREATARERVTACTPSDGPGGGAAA

On to `CC[C@@]12CCN(CC3CC3)C[C@@H]1Oc1ccc(O)cc12`, for which the Ki – broadly, the equilibrium dissociation constant of an inhibitor or competing ligand from its target – in assay [1] was determined as 53 nM; in [2], 34 nM; at Mu-type opioid receptor [3] it was 4 nM.
As for `CC[C@@]12CCN(CCc3ccccc3)C[C@@H]1Oc1ccc(O)cc12`, the affinity at Mu-type opioid receptor [3] corresponds to a Ki of 0.9 nM.
In the case of `CN1CC[C@@]2(Cc3ccccc3)c3cc(O)ccc3O[C@H]2C1` (racemic), the results for the Ki (in [4]; in [5]; on Mu-type opioid receptor [6]) were 2880 nM, 64 nM and 60 nM, respectively.
The like results for `CN1CC[C@@]2(CCc3ccccc3)c3cc(O)ccc3O[C@H]2C1` (racemic) were, in that order, 3540 nM, 551 nM and 66 nM.
For `CC[C@@]12CCN(C)C[C@@H]1Oc1ccc(O)cc12` (racemic), the Ratio Ki in the assay listed under Homo sapiens [7] was over 23; in the assay filed under Homo sapiens [8], over 263; in the assay filed under Homo sapiens [9], 0.09. Also, the Ki in [4] was over 5000 nM; in assay [5], 212 nM; at Mu-type opioid receptor [6], 19 nM.
On to `CCCC[C@@]12CCN(C)C[C@@H]1Oc1ccc(O)cc12` (relative stereo), for which the figures for the Ratio Ki in the assay filed under Homo sapiens [7], in the assay listed under Homo sapiens [8] and in the assay filed under Homo sapiens [9] were 9, 20 and 0.5, respectively.
The like results for `CN1CC[C@@]2(C)c3cc(O)ccc3O[C@H]2C1` (relative stereo) were, in that order, over 0.4, over 10 and 0.04.
As for `CN1CC[C@@]2(CCCCCc3ccccc3)c3cc(O)ccc3O[C@H]2C1` (relative stereo), the Ke in assay [10] was over 200 nM. For the same compound, the values for the Ratio Ki in the assay filed under Homo sapiens [7], in the assay filed under Homo sapiens [8] and in the assay filed under Homo sapiens [9] were 0.95, 3 and 0.4, respectively.
`CN1CC[C@@]2(CCc3ccc(F)cc3)c3cc(O)ccc3O[C@H]2C1` (relative stereo): the Ratio Ki in the assay listed under Homo sapiens [7] stood at 22; in the assay filed under Homo sapiens [8], 17; in the assay filed under Homo sapiens [9], 1.3.
On to `CN1CC[C@@]2(CCc3ccccc3F)c3cc(O)ccc3O[C@H]2C1` (relative stereo), for which, in assay [10], the Ke amounted to 29 nM.
Turning to `Oc1ccc2c(c1)[C@]1(CCc3ccccc3)CCN(CC3CC3)C[C@@H]1O2` (relative stereo), the ED50 entry in [11] was “inactive”.
Consider `Oc1ccc2c(c1)[C@]1(CCc3ccccc3)CCN(CCc3ccc(C(F)(F)F)cc3)C[C@@H]1O2` (relative stereo), for which the Ke in assay [10] amounted to 827 nM. Further, the maximum response (Emax) (usually the maximal effect, on the per cent scale that the assay sets) in assay [12] came out at 46%.
On to `Oc1ccc2c(c1)[C@]1(CCc3ccccc3)CCN(CCc3ccc(F)cc3)C[C@@H]1O2` (relative stereo), for which the Ke in [10] was 213 nM. In assay [12], the Emax turned out to be 29%.
On to `Oc1ccc2c(c1)[C@]1(CCc3ccccc3)CCN(CCc3cccc(C(F)(F)F)c3)C[C@@H]1O2` (relative stereo), for which, in assay [10], the Ke is 455 nM.
For the compound `Oc1ccc2c(c1)[C@]1(CCc3ccccc3)CCN(CCc3ccccc3)C[C@@H]1O2` (relative stereo), the Ke in assay [10] was determined as 258 nM. The maximal effect (Emax) in assay [12] came to 29%.
On to `Oc1ccc2c(c1)[C@]1(CCc3ccccc3)CCN(CCc3ccccc3C(F)(F)F)C[C@@H]1O2` (relative stereo), for which the Ratio Ki in the assay listed under Homo sapiens [7] was determined as 14; in the assay filed under Homo sapiens [8], 11; in the assay filed under Homo sapiens [9], 1.3.
`Oc1ccc2c(c1)[C@]1(CCc3ccccc3)CCN(CCc3ccccc3F)C[C@@H]1O2` (relative stereo): the Ke in assay [10] worked out at 37 nM. The ED50 entry in [11] is “inactive”.
